Measured values reported in ChEMBL document CHEMBL3526146, “In vitro and in vivo metabolism and pharmacokinetics of BMS-562086, a potent and orally bioavailable corticotropin-releasing factor-1 receptor antagonist” (Drug Metab Dispos, 2012).

What was measured:
Hepatocyte [1] = test: Detection of compound level in mouse hepatocytes treated with 25 uM of BMS-562086 after 3 hrs by HPLC analysis; type: ADME, cell-based
Procedure, shortened: (§1)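 Mouse, rat, dog, monkey and human hepatocytes (trypan blue viability checked) at 1.0×10^6 cells/ml in Krebs-Henseleit buffer were incubated with 25 µM compound, in duplicate. Conditions were 37°C, 95/5 O2/CO2, orbital shaking, 3 h. 7-Ethoxycoumarin and 7-hydroxycoumarin (100 µM) served as positive controls, with a cell-free negative control. Reactions were quenched with ice-cold acetonitrile, then sonicated and centrifuged; supernatants were analysed by LC/MS/MS.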

Hepatocyte [2] = test: Detection of compound level in rat hepatocytes treated with 25 uM of BMS-562086 after 3 hrs by HPLC analysis; type: ADME, cell-based; procedure, shortened: as §1
[3] = Detection of compound level in beagle dog hepatocytes treated with 25 uM of BMS-562086 after 3 hrs by HPLC analysis; type: ADME, cell-based, Canis lupus familiaris, Hepatocyte; procedure, shortened: as §1
[4] = Detection of compound level in cynomolgus monkey cryopreserved hepatocytes treated with 25 uM of BMS-562086 after 3 hrs by HPLC analysis; type: ADME, cell-based, Macaca fascicularis, Hepatocyte; procedure, shortened: as §1
Hepatocyte [5] = test: Detection of compound level in human cryopreserved hepatocytes treated with 25 uM of BMS-562086 after 3 hrs by HPLC analysis; type: ADME, cell-based; procedure, shortened: as §1
[6] = Apparent permeability from apical to basolateral side in human Caco2 cells; type: ADME, cell-based; details: Caco-2
Procedure, shortened: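 Caco-2 cells (passage 50-60) were seeded at 60,000 cells/cm2 on polycarbonate Transwells and cultured 21-25 days. Transport buffer was HBSS with 2% DMA, pH 7.4. Compound was applied apically at 25 µM at 37°C. Only monolayers with TEER 400-500 Ω cm2 at start and end were used, with mannitol as an integrity probe. Papp = (dQ/dt)/(A×C0).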

Row | Drug metabolism (Hepatocyte [1]) | Drug metabolism (Hepatocyte [2]) | Drug metabolism [3] | Drug metabolism [4] | Drug metabolism (Hepatocyte [5]) | Papp A→B [6] | Structure (SMILES)
1 | metabolite_detected | metabolite_detected | metabolite_detected | metabolite_detected | metabolite_detected |  | CCOc1ccc2ccc(=O)oc2c1
2 |  |  |  |  |  | 0.21 ×10⁻⁶ cm/s | OC[C@@H](O)[C@@H](O)[C@H](O)[C@H](O)CO [MANNITOL]
3 | metabolite_detected | metabolite_detected | metabolite_detected | metabolite_detected | metabolite_detected |  | O=c1ccc2ccc(O)cc2o1 [UMBELLIFERONE]
